Results published in ChEMBL document CHEMBL3994624, “Antimalarial Pyrido[1,2-a]benzimidazoles: Lead Optimization, Parasite Life Cycle Stage Profile, Mechanistic Evaluation, Killing Kinetics, and in Vivo Oral Efficacy in a Mouse Model” (J Med Chem, 2017).
In brackets after ≈: the same amount, converted by molar mass.

Columns and labels:
[1] = tested on: Plasmodium falciparum; assay: Anti-plasmodial activity against chloroquine-sensitive Plasmodium falciparum NF54 by [3H]-hypoxanthine incorporation assay; format: functional
Method in brief: (§1)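 P. falciparum asexual blood-stage growth inhibition by [3H]hypoxanthine incorporation; chloroquine and artesunate run as reference drugs in every experiment; IC50 given as mean of ≥2 independent experiments.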

[2] = tested on: Plasmodium falciparum; assay: Anti-plasmodial activity against multidrug resistant Plasmodium falciparum K1 by [3H]-hypoxanthine incorporation assay; format: functional; method in brief: as §1
[3] = tested on: CHO; assay: Cytotoxicity against CHO cells after by MTT assay; format: cell-based; details: Cricetulus griseus
[4] = Selectivity index, ratio of IC50 for CHO cells to IC50 for chloroquine-sensitive Plasmodium falciparum NF54; format: toxicity; details: hamster, read-out: Ratio IC50
Method in brief: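 Selectivity index = IC50 CHO / IC50 PfNF54.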

[5] = tested on: Plasmodium falciparum; assay: Anti-plasmodial activity against chloroquine-sensitive Plasmodium falciparum NF54 late 4/5 stage gametocytes assessed as reduction in ATP levels after 24 hrs by BacTiter-Glo reagent based bioluminescence assay; format: functional; details: NF54, 24 h
[6] = tested on: Plasmodium falciparum; assay: Ratio of IC50 for chloroquine-sensitive Plasmodium falciparum NF54 early 2/3 stage gametocytes to IC50 for chloroquine-sensitive Plasmodium falciparum NF54 late 4/5 stage gametocytes; format: functional
Method in brief: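 Early (stage II/III) and late (stage IV/V) gametocytes tested in parallel luciferase reporter assays; stage preference = EG IC50/LG IC50.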

[7] = tested on: Huh-7; assay: Cytotoxicity against human HuH7 cells at 1 to 10 uM after 48 hrs by Alamarblue assay; format: cell-based; details: huh-7, 48 h
[8] = Metabolic stability in Balb/c mouse liver microsomes assessed as compound remaining at 1 uM in presence of NADPH after 30 mins by LC-MS/MS analysis; format: ADME, microsome; details: read-out: Stability
Method in brief: (§2)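 Mouse and human liver microsomes; % compound remaining after 30 min.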

[9] = Metabolic stability in human liver microsomes assessed as compound remaining at 1 uM in presence of NADPH after 30 mins by LC-MS/MS analysis; format: ADME, microsome; details: read-out: Stability; method in brief: as §2
[10] = Kinetic solubility of the compound in FaSSIF at pH 6.5 after 2 hrs by shake flask method; format: physicochemical; details: read-out: Kinetic_solubility

SMILES	IC50 [1]	IC50 [2]	IC50 [3]	selectivity ratio [4]	other results
CCNCCNc1cc(-c2ccc([S+](C)[O-])cc2)c(C#N)c2nc3ccccc3n12 (stereo not drawn)	3.81 µM	–	–	–	–
CCNCCNc1cc(-c2ccc(C#N)cc2)c(C#N)c2nc3ccccc3n12	0.17 µM	0.2 µM	3.9 µM	23	IC50 [5]: 2.66 µM; Ratio IC50 [6]: 1.3; Activity [7]: Non-Toxic
N#Cc1c(-c2ccc(C(F)(F)F)cc2)cc(NCC2CCOCC2)n2c1nc1ccccc12	> 10 µM	–	–	–	–
CNC1CCN(c2cc(-c3ccc(C(F)(F)F)cc3)c(C#N)c3nc4ccccc4n23)CC1	0.84 µM	0.9 µM	6.31 µM	8	–
CCNCCNc1cc(-c2ccc(C(=O)OC)cc2)c(C#N)c2nc3ccccc3n12	1.56 µM	–	–	–	IC50 [5]: 1.68 µM; Ratio IC50 [6]: 1.4; Activity [7]: Non-Toxic
CCNCCNc1cc(-c2ccc(C(F)(F)F)cc2)c(C#N)c2nc3cc(Br)ccc3n12	0.38 µM	–	1.8 µM	5	–
N#Cc1c(-c2ccc(C(F)(F)F)cc2)cc(NC2CCS(=O)(=O)CC2)n2c1nc1ccccc12	7.81 µM	–	–	–	–
Cc1ncc2n1-c1ccc(Cl)cc1C(c1ccccc1F)=NC2 [MIDAZOLAM]	–	–	–	–	remaining at 0.5 h, 1 µM [8]: 1.3%; remaining at 0.5 h, 1 µM [9]: 0.1%
CCNCCNc1cc(-c2ccccc2)c(C#N)c2nc3ccccc3n12	0.7 µM	1.07 µM	18.3 µM	26	IC50 [5]: 1.44 µM; Activity [7]: Non-Toxic
N#Cc1c(-c2ccc(C(F)(F)F)cc2)cc(N2CCC(=O)CC2)n2c1nc1ccccc12	> 10 µM	–	–	–	–
CC[C@H]1CN2CCc3cc(OC)c(OC)cc3[C@@H]2C[C@@H]1C[C@H]1NCCc2cc(OC)c(OC)cc21 [EMETINE]	–	–	0.095 µM	–	–
CCNCCNc1cc(-c2ccc(C(F)(F)F)cc2)c(C#N)c2nc3cccc(Br)c3n12	0.15 µM	0.24 µM	1.55 µM	2	–
N#Cc1c(-c2ccc(C(F)(F)F)cc2)cc(N2CCC(N)CC2)n2c1nc1ccccc12	0.95 µM	0.7 µM	15.8 µM	17	solubility kinetic at 2 h [10]: < 5 µM; remaining at 0.5 h, 1 µM [8]: 92%; remaining at 0.5 h, 1 µM [9]: 91%
CCNCCNc1cc(-c2ccc(Cl)cc2)c(C#N)c2nc3ccccc3n12	0.66 µM	0.43 µM	9.6 µM	15	IC50 [5]: 0.69 µM; Ratio IC50 [6]: 1.5; Activity [7]: Non-Toxic
N#Cc1c(-c2ccc(C(F)(F)F)cc2)cc(NCC2CCS(=O)(=O)CC2)n2c1nc1ccccc12	> 10 µM	–	–	–	–
CNC1CCCN(c2cc(-c3ccc(C(F)(F)F)cc3)c(C#N)c3nc4ccccc4n23)C1 (stereo not drawn)	1.38 µM	–	–	–	–
N#Cc1c(-c2ccc(C(F)(F)F)cc2)cc(N2CCC(O)CC2)n2c1nc1ccccc12	> 24 µM	–	–	–	–
CCNCCNc1cc(-c2ccc(SC)cc2)c(C#N)c2nc3ccccc3n12	3.9 µM	–	–	–	–
CCNCCNc1c(F)c(-c2ccc(C(F)(F)F)cc2)c(C#N)c2nc3ccccc3n12	5.53 µM	–	–	–	solubility kinetic at 2 h [10]: 160 µM (≈ 70.6 µg/mL); remaining at 0.5 h, 1 µM [8]: 35%; remaining at 0.5 h, 1 µM [9]: 39%
CN1CCN(c2cc(-c3ccc(C(F)(F)F)cc3)c(C#N)c3nc4ccccc4n23)CC1	7.26 µM	0.46 µM	–	–	–
CS(=O)(=O)NCCNc1cc(-c2ccc(C(F)(F)F)cc2)c(C#N)c2nc3ccccc3n12	9.1 µM	–	–	–	–
CCNCCNc1cc(-c2ccccc2F)c(C#N)c2nc3ccccc3n12	0.89 µM	1 µM	24.4 µM	27	–
CN1CCC(Nc2cc(-c3ccc(C(F)(F)F)cc3)c(C#N)c3nc4cc(Cl)c(Cl)cc4n23)CC1	0.05 µM	0.19 µM	4.19 µM	6.1	–
CCNCCNc1cc(C2CCCC2)c(C#N)c2nc3ccccc3n12	0.83 µM	0.82 µM	3.77 µM	5	IC50 [5]: 0.67 µM; Ratio IC50 [6]: 1.7; Activity [7]: Non-Toxic

SMILES	IC50 [1]	IC50 [2]	IC50 [3]	selectivity ratio [4]	other results
CC(=O)NCCNc1cc(-c2ccc(C(F)(F)F)cc2)c(C#N)c2nc3ccccc3n12	16.4 µM	–	–	–	–
N#Cc1c(-c2ccc(C(F)(F)F)cc2)cc(N2CCC(O)C2)n2c1nc1ccccc12 (stereo not drawn)	8.48 µM	–	–	–	–
CS(=O)(=O)N1CCN(CCNc2cc(-c3ccc(C(F)(F)F)cc3)c(C#N)c3nc4ccccc4n23)CC1	> 10 µM	–	–	–	–
Cc1c(-c2ccc(C(F)(F)F)cc2)c(C#N)c2nc3ccccc3n2c1NCCN1CCC(O)C1 (stereo not drawn)	0.55 µM	0.47 µM	25 µM	45	solubility kinetic at 2 h [10]: < 5 µM
CCNCCNc1cc(-c2ccc(C(F)(F)F)cc2)c(C#N)c2nc3ncccc3n12	0.14 µM	0.13 µM	4.1 µM	5	solubility kinetic at 2 h [10]: 10 µM (≈ 4.24 µg/mL)
CCNCCNc1cc(-c2ccc(C(F)(F)F)cc2)c(C#N)c2nc3ccc(Br)cc3n12	0.07 µM	–	4.44 µM	63	–
CCNCCNc1cc(-c2ccc(C(F)(F)F)cc2)c(C#N)c2nc3cnccc3n12	0.27 µM	0.84 µM	3.14 µM	6	–
N#Cc1c(-c2ccc(C(F)(F)F)cc2)cc(N2CCNCC2)n2c1nc1ccccc12	3 µM	0.44 µM	–	–	–
CCNCCNc1cc(C(F)(F)F)c(C#N)c2nc3ccccc3n12	2.93 µM	–	–	–	–
N#Cc1c(-c2ccc(C(F)(F)F)cc2)cc(NCCN2CCC(O)CC2)n2c1nc1ccccc12	1.1 µM	–	–	–	solubility kinetic at 2 h [10]: < 5 µM
N#Cc1c(-c2ccc(C(F)(F)F)cc2)cc(NC2CCC(O)CC2)n2c1nc1ccccc12 (stereo not drawn)	> 10 µM	–	–	–	–
CNC1CCN(c2cc(-c3ccc(C(F)(F)F)cc3)c(C#N)c3nc4ccccc4n23)C1 (stereo not drawn)	1.14 µM	–	–	–	–
N#Cc1c(-c2ccc(C(F)(F)F)cc2)cc(N2CCC(N)CC2)n2c1nc1cc(Cl)cc(Cl)c12	0.18 µM	0.21 µM	2.98 µM	7.3	–
CC1(O)CCC(Nc2cc(-c3ccc(C(F)(F)F)cc3)c(C#N)c3nc4ccccc4n23)CC1 (stereo not drawn)	6.45 µM	–	–	–	–
N#Cc1c(-c2ccc(C(F)(F)F)cc2)cc(NCCN2CCCC2=O)n2c1nc1ccccc12	5.99 µM	–	–	–	–
CCNCCNc1cc(-c2ccc(S(C)(=O)=O)cc2)c(C#N)c2nc3ccccc3n12	0.31 µM	0.33 µM	204 µM	658	solubility kinetic at 2 h [10]: 40 µM (≈ 17.3 µg/mL); remaining at 0.5 h, 1 µM [8]: 86%
CC(C)(O)C1CCC(Nc2cc(-c3ccc(C(F)(F)F)cc3)c(C#N)c3nc4ccccc4n23)CC1 (stereo not drawn)	4.96 µM	–	–	–	–
CS(=O)(=O)N1CCC(Nc2cc(-c3ccc(C(F)(F)F)cc3)c(C#N)c3nc4ccccc4n23)CC1	5.02 µM	–	–	–	–
CC(=O)N1CCC(Nc2cc(-c3ccc(C(F)(F)F)cc3)c(C#N)c3nc4ccccc4n23)CC1	4.42 µM	–	–	–	–
CN1CCC(Oc2cc(-c3ccc(C(F)(F)F)cc3)c(C#N)c3nc4ccccc4n23)CC1	0.7 µM	0.96 µM	4.07 µM	6	–
CS(=O)(=O)c1ccc(-c2cnc(N)c(-c3ccc(C(F)(F)F)nc3)c2)cc1 [MMV-048]	–	–	–	–	remaining at 0.5 h, 1 µM [8]: 94%; remaining at 0.5 h, 1 µM [9]: 93%
N#Cc1c(-c2ccc(C(F)(F)F)cc2)cc(NC2CCNCC2)n2c1nc1cc(Cl)cc(Cl)c12	0.26 µM	–	5.9 µM	22.3	–
CCN(CC)CCCC(C)Nc1cc(C(F)(F)F)c(C#N)c2nc3ccccc3n12 (stereo not drawn)	4.13 µM	–	–	–	–
N#Cc1c(-c2ccc(C(F)(F)F)cc2)cc(N2CC(O)C2)n2c1nc1ccccc12	21.3 µM	–	–	–	–
